# Screening data: PubChem BioAssay, several laboratories
# Rows were chosen to be rich in hits. Some 1.4% of all compounds tested hit in one or more screens of this group.
# DDE Tn6 FP inh: disrupts Tn6 cyclic peptide binding to fibrin D-Dimer-E complex; Fibrin DD(E) TRITC-Tn6 fluorescence polarization displacement; inhibition, % at 8.3 µM; actives 0.21% (n = 370,000);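 active = inhibition above a per-campaign cutoff: mean of compounds within control limits plus 3 SD, cut at about 15% in these data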;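 also: 0% = median of all compound wells on the plate and 100% = blocking peptide control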
# Target sequence (P02675 whole entry, looked up): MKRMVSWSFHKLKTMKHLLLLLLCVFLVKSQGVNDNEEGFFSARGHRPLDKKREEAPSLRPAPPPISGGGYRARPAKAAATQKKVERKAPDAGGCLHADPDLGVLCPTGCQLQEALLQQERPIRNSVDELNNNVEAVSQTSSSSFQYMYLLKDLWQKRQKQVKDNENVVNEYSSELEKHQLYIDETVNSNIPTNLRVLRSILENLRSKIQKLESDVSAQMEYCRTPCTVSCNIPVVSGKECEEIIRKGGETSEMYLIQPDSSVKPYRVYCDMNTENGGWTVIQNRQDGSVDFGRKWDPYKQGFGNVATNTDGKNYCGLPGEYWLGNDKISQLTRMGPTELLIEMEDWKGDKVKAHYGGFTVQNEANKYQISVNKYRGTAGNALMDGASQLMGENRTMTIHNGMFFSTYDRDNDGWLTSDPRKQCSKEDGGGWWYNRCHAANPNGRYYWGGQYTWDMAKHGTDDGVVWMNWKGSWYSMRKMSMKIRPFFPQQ
# CRFBP-R2 block: antagonists of CRF-binding protein/CRF-R2 receptor complex | AID 588475 | HEK293 CRF-R2/CRF-BP, CRF-induced calcium fluorescence | actives 0.59% (n = 350,000) | inhibition, % at 11.8 µM;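 active = inhibition of the ligand-induced calcium signal above about 50% at the single tested concentration, limit read from the data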
# Cardiac RTF inh: cardiac RTF calcium desensitization; P19429+P45379; IANBD-labeled cardiac RTF, Ca2+ fluorescence; inhibition, % at 7.15 µM; actives 0.12% (n = 340,000); AID 493244;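 active = inhibition above the mean inhibition of all tested compounds plus 3 SD, cut at about 17% in these data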;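 also: assay run at fixed EC70 calcium of 1.6 mM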
# CRFR2-BP ag: agonists of human CRF-binding protein/CRF-R2 receptor complex. AID 588473. HEK293 CRF-R2/CRF-BP, calcium dye fluorescence (FLIPR); percent of saturating CRF peptide response. actives 0.46% (n = 350,000). activation, % at 13.2 µM;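 active = activation of at least 50%, plus an integration ratio under a set limit after plate pattern correction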;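 also: plate controls were neutral control wells without compound for no effect and CRF at EC100 for full effect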
# RTF Ca sens act: increases calcium sensitivity of human cardiac regulated thin filaments; IANBD-labeled TnC RTF fluorescence at EC20 calcium; 0% EC20 calcium, 100% full calcium; activation, % at 7.2 µM; actives 0.24% (n = 340,000);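 active = activation above the mean over all tested compounds plus 3 SD, cut at about 30% in these data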;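 also: rise in fluorescence read as greater calcium sensitivity of cardiac thin filaments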
# DDE Tn7 FP inh: inhibitors of Tn7 peptide binding to human fibrin DD(E); P02675; FP displacement of FITC-Tn7 peptide from fibrin DD(E); 0% = median of compound wells per plate; inhibition, % at 8.3 µM; actives 0.13% (n = 370,000);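 active = inhibition above the mean of compounds falling within the control limits plus 3 SD of them, cut at about 14% in these data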;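 also: 0% = plate median of compound wells and 100% = 10 µM Aha-Tn7 peptide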
#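 assay system = human clot-derived fibrin DD(E) complex | quantity = Fibrin-DD(E) at 2 µM final | timing = 10 min preincubation, 3 h with tracer, room temperature | signal = fluorescence polarization | measure = percent inhibition | benchmarks = high control wells with 10 µM unlabelled Aha-Tn7 peptide (full inhibition) | replicates = singlicate testing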
# * = called active by the depositor; i = inactive; . = no result shown.
SMILES,DDE Tn6 FP inh,CRFBP-R2 block,Cardiac RTF inh,CRFR2-BP ag,RTF Ca sens act,DDE Tn7 FP inh
O=C(O)c1cc(O)c2c(c1)C(=O)c1cccc(O)c1C2=O,30.2*,-40.9,-19.1,48.6,4.9,3.1
O=C(OCC1CC(c2ccccc2Cl)=NO1)c1ccc(Br)cc1 (stereo not given),-1.4,20.8,0.1,-2.2,-4.6,-3.3
CC(C)(C)c1ccc(S(=O)(=O)NC(=O)C2(C)CCN2C(=O)Cc2cccc3ccccc23)cc1 (stereo not given),6.4,.,.,.,.,2.1
O=C(NCc1cccc(F)c1)c1cccc2c1C(=O)c1ccc(N3CCC(Cc4ccccc4)CC3)cc1S2(=O)=O,.,-44.8,-220.8,74.8*,177.8*,.
Cc1nc2sccn2c(=O)c1S(=O)(=O)Nc1cccc(Cl)c1C,-6.7,-25.5,2.4,57.3*,-4.7,3.1
COC(=O)[C@H](CC(C)C)NC(=O)/C=C/[C@H]1O[C@@H](n2cc(C)c(=O)[nH]c2=O)C[C@@H]1O,5.2,.,.,.,.,1.7
COc1ccc(C(=O)N/C(=C\c2cn(S(=O)(=O)N(C)C)c3ccccc23)C(=O)N2CCN(C)CC2)cc1OC,1.2,2.6,.,-0.7,.,-7.4
CCN1C(=O)C(=O)N(Cc2ccc(OC)c(F)c2)C1=O,-4.8,84.2*,0.8,-0.4,0.1,0.2
C[C@H](NC(=O)c1nc[nH]c1C(=O)N1CCN(C(=O)OC(C)(C)C)CC1)C(=O)OC(C)(C)C,0.3,-2.6,3.0,-1.2,1.5,0.8
COc1ccc(CCC(=O)Nc2ccc(S(=O)(=O)N3CCOCC3)cc2)cc1OC,0.7,-17.6,.,1.9,.,-3.4
COC(=O)c1sc(N)nc1CCNC(=O)OC(C)(C)C,0.1,.,.,.,.,2.5
CCN(CC)c1ccc(/C=c2/sc3nnc(-c4ccccc4C)n3c2=O)cc1,-0.3,-194.2,-18.9,132.6*,43.2*,1.7
Cc1ccccc1Cn1c(=O)sc2ccccc2c1=O,0.2,56.3*,-0.3,-5.4,3.8,0.9
CCN1/C(=C/c2ccc3cc(C)ccc3[n+]2CC)Sc2ccc3sccc3c21,.,-33.5,-88.3,42.6,35.9*,.
O=c1c2ccccc2nc(-c2ccccc2)n1O,15.8*,1.2,-6.9,-0.1,1.2,10.1
Cc1ccc2nc(-c3ccc(SCC(=O)Nc4ccc5c(c4)OCCO5)nc3)[nH]c2c1,8.3,10.6,-0.2,-2.5,-3.0,3.0
CCCc1cc(=O)[nH]c(SCC(=O)N(CCC#N)c2ccc3c(c2)OCCO3)n1,2.4,97.5*,-1.6,-1.4,-3.1,3.7
CCN(CC)C(=O)CSc1nc2ccccc2c(=O)n1-c1cccc(OC)c1,-3.8,5.6,-0.5,0.4,-3.2,-4.7
CCOCCn1c(SCC(=O)OCc2ccccc2)nc2c1c(=O)[nH]c(=O)n2C,2.0,-43.7,-7.5,55.7*,2.4,0.2
O=C(Nc1cc(C(F)(F)F)ccc1-n1cncn1)c1ccc(Cl)cc1,2.3,81.7*,-0.7,-1.7,-6.3,-5.5
COc1ccc(/C=C2/SC(c3ccc(C)cc3)=NC2=O)cc1OC,3.4,-32.1,-32.5,35.5,27.7,0.9
CCCCCCCCN1C(=O)[C@@H](CC(=O)NCCCOC)C[C@@]2(C(=O)OC)C1=C[C@H](COCc1ccccc1)O[C@@H]2C,6.0,.,.,.,.,6.8
CSc1ccccc1C(=O)N1CCN(S(=O)(=O)c2sc(C(=O)O)c(C)c2C(=O)O)CC1,-4.9,84.3*,-9.2,0.8,1.0,-5.3
COc1ccc(CC(=O)OCc2csc(CC(=O)Nc3ccc(C)cc3)n2)cc1,1.1,-1.4,4.4,3.0,-1.8,-9.4
CCN1/C(=C\c2ccc3cc(C)ccc3[n+]2CC)Sc2cc(C)c(C)cc21,-10.2,-157.0,-103.8,114.3*,58.0*,-23.1
SMILES,DDE Tn6 FP inh,CRFBP-R2 block,Cardiac RTF inh,CRFR2-BP ag,RTF Ca sens act,DDE Tn7 FP inh
COC(=O)c1ccc2nc(C3CCCCC3)c(Cc3ccccc3)n2c1,1.0,.,.,.,.,0.8
Cc1n[nH]c(=S)n(/N=C/c2cccs2)c1=O,2.6,115.2*,-0.8,0.6,1.7,-4.0
COc1ccccc1Cc1c(-c2ccccc2)nc2ccc(Cl)cn12,3.6,.,.,.,.,-7.6
CCOC(=O)C1CCCN(c2c(NCCCN(C)Cc3ccccc3)c(=O)c2=O)C1 (stereo not given),-6.7,8.7,-5.0,-0.4,-5.6,-1.4
CCOc1ccc(Cl)cc1-c1cc(C(=O)Nc2ccc(C(C)C)cc2)[nH]n1,-15.7,.,.,.,.,-0.3
CC1=CC(=C(C#N)c2nc3ccccc3s2)C=C(C)N1CC1CCCO1 (stereo not given),-5.8,-26.0,3.5,63.8*,7.3,-6.5
CCCn1c(=N)n(CC(O)COc2ccc(C)cc2)c2ccccc21 (stereo not given),3.0,50.9*,-4.2,0.1,11.7,2.5
CN(C)c1ccc(/C=C2\N=C(c3ccc(Cl)c([N+](=O)[O-])c3)NC2=O)cc1,-0.2,-105.8,-5.5,62.5*,0.3,-3.1
CN(C)c1ccc(CC(=O)N2CCCC(c3cc(C(=O)Nc4ccc(F)c(Cl)c4)no3)C2)cc1 (stereo not given),3.4,.,.,.,.,-0.1
COC(=O)c1c(=O)n(O)c2ccc(OC)cc2[n+]1[O-],.,-21.2,-54.3,31.4,43.8*,.
Cc1c(N=C2N=C(NC(=O)c3cccs3)c3ccccc32)c(=O)n(-c2ccccc2)n1C,-11.0,-66.3,-31.5,89.5*,15.2,-6.6
CC(=O)C(C(C)=O)c1cc(NS(=O)(=O)c2ccccc2)ccc1NS(=O)(=O)c1ccccc1,-9.6,-96.6,-0.7,159.6*,-2.6,0.7
O=S(=O)(N[C@@H]1CCCC[C@H]1N1CCOCC1)c1ccc(Cl)cc1,6.6,.,.,.,.,-0.8
COc1cc(N2C(=O)C=CC2=O)ccc1N1C(=O)C=CC1=O,-6.1,62.8*,7.5,1.0,-2.8,-6.4
CCN(CC)CCCOc1nc(C)nc2c1oc1ccccc12,8.2,23.1,35.6*,-1.3,-2.3,2.9
O=C(NCCc1ccccc1)OCc1cn(Cc2cc(F)ccc2F)nn1,2.5,.,.,.,.,4.0
Cc1cccc(C)c1NC(=O)COC(=O)c1ccc2c(c1)OCO2,-0.8,10.2,-24.4,7.3,14.4,-1.4
c1coc(-c2cc3nc(NC4CCCCC4)ccn3n2)c1,1.3,.,.,.,.,-3.0
CC(C)C1C(=O)N(Cc2cn(CCC3OCCO3)nn2)CCS(=O)(=O)N1Cc1ccc(-c2ccc(Cl)cc2)cc1 (stereo not given),8.2,6.6,.,0.5,.,-0.1
O=C(CCN1C(=O)/C(=C/c2ccco2)SC1=S)Nc1ccc(O)cc1C(=O)O,-11.2,-11.5,-6.7,5.0,-0.4,1.3
